From PMC5035790 (Annals of Oncology, 2016)

System: patients with advanced solid tumors or non-Hodgkin's lymphoma
Assay: Phase I dose-escalation study: safety, tolerability, MTD, adverse events
Assay type: in vivo, human
In short: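 Adults with advanced solid tumours (plus NHL and type 2 diabetic expansion cohorts) received a 1-h IV infusion on days 1, 8 and 15 of 28-day cycles over 0.1–1.2 mg/kg. Accelerated titration escalated the dose by 100% per cohort. MTD was the highest dose given to six patients with ≤1 DLT. Fasting was 8 h pre- and 3 h post-start on cycle 1 day 1. AEs were assessed at planned times each cycle and at follow-up.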

COc1c(OCCCN2CCOCC2)ccc2c1N=C(NC(=O)c1cnc(N)nc1)N1CCN=C21 [copanlisib, Copanlisib]
8 (89) n (%): Any drug-related AE (NHL expansion, 0.8 mg/kg, n=9) | Drug-related hyperglycemia, all grades (NHL expansion, 0.8 mg/kg, n=9)
1 (11) n (%): Drug-related AEs of grade 4 (NHL expansion, 0.8 mg/kg, n=9) | Drug-related rash/desquamation, grade 3 (NHL expansion, 0.8 mg/kg, n=9) | Drug-related vomiting, all grades (NHL expansion, 0.8 mg/kg, n=9)
0 n (%): Drug-related diarrhea, grade 3 (NHL expansion, 0.8 mg/kg, n=9) | Drug-related fatigue, grade 3 (NHL expansion, 0.8 mg/kg, n=9) | Drug-related nausea, grade 3 (NHL expansion, 0.8 mg/kg, n=9) | Drug-related oral cavity mucositis, grade 3 (NHL expansion, 0.8 mg/kg, n=9) | Drug-related vomiting, grade 3 (NHL expansion, 0.8 mg/kg, n=9) | Drug-related AEs of grade 3 (cohort 1, 0.1 mg/kg, n=1) | Drug-related AEs of grade 4 (cohort 1, 0.1 mg/kg, n=1) | Drug-related diarrhea, all grades (cohort 1, 0.1 mg/kg, n=1) | Drug-related diarrhea, grade 3 (cohort 1, 0.1 mg/kg, n=1) | Drug-related fatigue, all grades (cohort 1, 0.1 mg/kg, n=1) | Drug-related fatigue, grade 3 (cohort 1, 0.1 mg/kg, n=1) | Drug-related hyperglycemia, all grades (cohort 1, 0.1 mg/kg, n=1) | Drug-related hyperglycemia, grade 3 (cohort 1, 0.1 mg/kg, n=1) | Drug-related hypertension, all grades (cohort 1, 0.1 mg/kg, n=1) | Drug-related hypertension, grade 3 (cohort 1, 0.1 mg/kg, n=1) | Drug-related nausea, all grades (cohort 1, 0.1 mg/kg, n=1) | Drug-related nausea, grade 3 (cohort 1, 0.1 mg/kg, n=1) | Drug-related oral cavity mucositis, all grades (cohort 1, 0.1 mg/kg, n=1) | Drug-related oral cavity mucositis, grade 3 (cohort 1, 0.1 mg/kg, n=1) | Drug-related rash/desquamation, all grades (cohort 1, 0.1 mg/kg, n=1) | Drug-related rash/desquamation, grade 3 (cohort 1, 0.1 mg/kg, n=1) | Drug-related vomiting, all grades (cohort 1, 0.1 mg/kg, n=1) | Drug-related vomiting, grade 3 (cohort 1, 0.1 mg/kg, n=1) | Drug-related AEs of grade 4 (cohort 2, 0.2 mg/kg, n=3) | Drug-related fatigue, grade 3 (cohort 2, 0.2 mg/kg, n=3) | Drug-related hyperglycemia, grade 3 (cohort 2, 0.2 mg/kg, n=3) | Drug-related hypertension, all grades (cohort 2, 0.2 mg/kg, n=3) | Drug-related hypertension, grade 3 (cohort 2, 0.2 mg/kg, n=3) | Drug-related nausea, grade 3 (cohort 2, 0.2 mg/kg, n=3) | Drug-related oral cavity mucositis, grade 3 (cohort 2, 0.2 mg/kg, n=3) | Drug-related rash/desquamation, all grades (cohort 2, 0.2 mg/kg, n=3) | Drug-related rash/desquamation, grade 3 (cohort 2, 0.2 mg/kg, n=3) | Drug-related vomiting, grade 3 (cohort 2, 0.2 mg/kg, n=3) | Drug-related AEs of grade 4 (cohort 3, 0.4 mg/kg, n=3) | Drug-related diarrhea, all grades (cohort 3, 0.4 mg/kg, n=3) | Drug-related diarrhea, grade 3 (cohort 3, 0.4 mg/kg, n=3) | Drug-related fatigue, all grades (cohort 3, 0.4 mg/kg, n=3) | Drug-related fatigue, grade 3 (cohort 3, 0.4 mg/kg, n=3) | Drug-related hyperglycemia, grade 3 (cohort 3, 0.4 mg/kg, n=3) | Drug-related nausea, all grades (cohort 3, 0.4 mg/kg, n=3) | Drug-related nausea, grade 3 (cohort 3, 0.4 mg/kg, n=3) | Drug-related oral cavity mucositis, all grades (cohort 3, 0.4 mg/kg, n=3) | Drug-related oral cavity mucositis, grade 3 (cohort 3, 0.4 mg/kg, n=3) | Drug-related rash/desquamation, all grades (cohort 3, 0.4 mg/kg, n=3) | Drug-related rash/desquamation, grade 3 (cohort 3, 0.4 mg/kg, n=3) | Drug-related vomiting, all grades (cohort 3, 0.4 mg/kg, n=3) | Drug-related vomiting, grade 3 (cohort 3, 0.4 mg/kg, n=3) | Drug-related AEs of grade 4 (cohort 4, 0.8 mg/kg, n=7) | Drug-related diarrhea, grade 3 (cohort 4, 0.8 mg/kg, n=7) | Drug-related fatigue, all grades (cohort 4, 0.8 mg/kg, n=7) | Drug-related fatigue, grade 3 (cohort 4, 0.8 mg/kg, n=7)
2%: diarrhea, grade ≥3 (all patients, n=57, text)
21%: Drug-related hypertension, all grades (all patients, n=57, text)
2 (22) n (%): Drug-related rash/desquamation, all grades (NHL expansion, 0.8 mg/kg, n=9)
1 (14) n (%): Drug-related diarrhea, all grades (cohort 4, 0.8 mg/kg, n=7)
63%: Drug-related hyperglycemia, all grades (all patients, n=57, text)
5 (56) n (%): Drug-related AEs of grade 3 (NHL expansion, 0.8 mg/kg, n=9)
1 (100) n (%): Any drug-related AE (cohort 1, 0.1 mg/kg, n=1)
7 (100) n (%): Any drug-related AE (cohort 4, 0.8 mg/kg, n=7) | Drug-related hyperglycemia, all grades (cohort 4, 0.8 mg/kg, n=7)
no DLTs: dose-limiting toxicities (DLTs) (0.8 mg/kg dose-escalation cohort)
7%: drug-related rash, grade 3 (all patients, n=57, text)
25%: dose modifications caused by drug-related AEs (14 of 57 patients)
16%: diarrhea, all-grade (all patients, n=57, text)
37%: Drug-related nausea, all grades (all patients, n=57, text, all events grade ≤2)
14%: Drug-related hypertension, grade 3 (all patients, n=57, text)
7 (78) n (%): Drug-related nausea, all grades (NHL expansion, 0.8 mg/kg, n=9)
1 (33) n (%): Drug-related diarrhea, grade 3 (cohort 2, 0.2 mg/kg, n=3) | Drug-related fatigue, all grades (cohort 2, 0.2 mg/kg, n=3) | Drug-related hyperglycemia, all grades (cohort 2, 0.2 mg/kg, n=3) | Drug-related oral cavity mucositis, all grades (cohort 2, 0.2 mg/kg, n=3) | Drug-related vomiting, all grades (cohort 2, 0.2 mg/kg, n=3) | Drug-related AEs of grade 3 (cohort 3, 0.4 mg/kg, n=3) | Drug-related hyperglycemia, all grades (cohort 3, 0.4 mg/kg, n=3) | Drug-related hypertension, all grades (cohort 3, 0.4 mg/kg, n=3) | Drug-related hypertension, grade 3 (cohort 3, 0.4 mg/kg, n=3)
4 (57) n (%): Drug-related AEs of grade 3 (cohort 4, 0.8 mg/kg, n=7)
3 (33) n (%): Drug-related diarrhea, all grades (NHL expansion, 0.8 mg/kg, n=9) | Drug-related fatigue, all grades (NHL expansion, 0.8 mg/kg, n=9) | Drug-related hyperglycemia, grade 3 (NHL expansion, 0.8 mg/kg, n=9) | Drug-related hypertension, all grades (NHL expansion, 0.8 mg/kg, n=9) | Drug-related hypertension, grade 3 (NHL expansion, 0.8 mg/kg, n=9) | Drug-related oral cavity mucositis, all grades (NHL expansion, 0.8 mg/kg, n=9)
2 (67) n (%): Drug-related AEs of grade 3 (cohort 2, 0.2 mg/kg, n=3) | Drug-related diarrhea, all grades (cohort 2, 0.2 mg/kg, n=3) | Any drug-related AE (cohort 3, 0.4 mg/kg, n=3)
3 (100) n (%): Any drug-related AE (cohort 2, 0.2 mg/kg, n=3) | Drug-related nausea, all grades (cohort 2, 0.2 mg/kg, n=3)
